PolyA inhibitor – blocks polyadenylation in yeast reporter cells; S. cerevisiae SKY197-pL101 polyadenylation reporter, beta-gal luminescence; efflux-impaired pdr1/pdr3 knockout yeast; score 100 = 6 SD above DMSO; activity score, % at 12 µM; 0.02% of 300,000 active; AID 1875;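 active means lowest replicate activity score at least 50, where 100 means six control SD above control mean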;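 further: yeast exposed to compound for 9 h at 30 °C; higher score means more reporter readthrough which indicates perturbed polyadenylation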
NALP1 inh – blocks the NALP1 inflammasome reconstituted in yeast | S. cerevisiae NALP1/ASC/caspase-1 growth, X-gal OD620, 72 h | inhibition, % at 10 µM | 0.61% of 280,000 active | AID 2071; in the data active means inhibition mostly above about 24%, no sharp cut-off; inactive means mostly below about 32%
NLRP3 yeast inh – NALP3 inhibition in yeast; Yeast reconstituted NLRP3/ASC/caspase-1, beta-gal luminescence, 24 h; inhibition, % at 10 µM; 0.39% of 330,000 active; AID 2825;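 active means inhibition of 50% or more; inactive means inhibition below 50%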;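 further: plate controls were induced DMSO wells for no effect and uninduced yeast grown without galactose for full effect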
IMP-1 inh – inhibitors of Pseudomonas aeruginosa IMP-1 metallo-beta-lactamase. purified IMP-1, nitrocefin hydrolysis, epi-absorbance fluorescence. inhibition, % at 5.6 µM. 0.45% of 290,000 active. AID 1556;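 active means inhibition above the mean plus 3 SD of all compounds in the same screening run, cut at about 4.5% in these data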;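 further: 0% = IMP-1 with DMSO and 100% = DMSO wells lacking enzyme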
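System: purified IMP-1; amount: IMP-1 0.2 nM before substrate addition; compound: single dose, 5.6 µM; times: 25 °C, 15 min preincubation, 25 min reaction; signal: Epi-absorbance via hydrolysed-nitrocefin quenching of white-plate fluorescence, 480/530 nm, EDTA stop; benchmarks: DMSO with and without IMP-1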
Mot1-301 SUMO – inhibitors of SUMOylation pathway: yeast Mot1-301 growth rescue; 1% of 320,000 active; S. cerevisiae Mot1-301 growth rescue, ATP luminescence, 38.5C; percent above DMSO median, 100 means doubled; growth rescue, % at 18.8 µM;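 active means every valid replicate shows activation above 250% relative to neutral control wells; inactive means the rest, any valid replicate at or below 250%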;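 further: OY570 slx delta 5 strain wells were the positive control but not used for scaling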
VIM-2 inh – blocks Pseudomonas aeruginosa VIM-2 metallo-beta-lactamase | 0.89% of 290,000 active | inhibition, % at 5.6 µM | purified VIM-2, nitrocefin hydrolysis, epi-absorbance fluorescence;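 active means inhibition above the mean of all tested compounds plus 3 SD, cutoff set per screening run, cut at about 7.5% in these data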;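 further: red hydrolysis product quenches plate fluorescence so inhibitors raise well fluorescence; 0% = enzyme with DMSO and 100% = DMSO without enzyme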
An asterisk follows results filed as active; . = not tested or not shown. Shown are actives, neighbours in structure and some others; about 2.9% of the full set was active somewhere.

SMILES | PolyA inhibitor | NALP1 inh | NLRP3 yeast inh | IMP-1 inh | Mot1-301 SUMO | VIM-2 inh
O=C1c2cccc(OCc3ccc(F)cc3)c2CCN1Cc1ccccc1 | -16.1 | 20.2 | 11.3 | 6.1* | 23.0 | -2.1
Cc1ccccc1NC(=S)c1ccc2ccccc2n1 | 7.8 | 15.5 | 30.1 | -1.6 | 15.5 | -2.5
CCOc1ccccc1-n1c(SCC(=O)N(CC)CC)nnc1-c1ccccn1 | 2.1 | -9.2 | 18.0 | 5.7* | -10.5 | -1.2
COc1cccc2c3c(c(C)nc12)CCN3c1ccccc1 | 8.5 | 8.1 | 8.0 | -2.0 | -3.7 | 10.6*
Cc1cc2c(c(CO)c1CCO)C(=O)[C@@H](C)[C@@H]2O | . | . | -7.3 | . | 1.6 | .
O=C(Nc1c(Cl)cccc1Cl)c1cc(-c2ccco2)on1 | 0.5 | 14.4 | 40.7 | -2.9 | 19.8 | -3.4
COc1ccc(Cc2noc(CN(C)CCc3ccccc3)n2)cc1OC | -1.3 | 15.2 | -6.4 | 1.5 | -4.2 | 1.5
CC(CN1CCN(C)CC1)OC(=O)c1ccccc1Cl (stereo not drawn) | 11.9 | 23.4 | -8.2 | -3.0 | 345.7* | 0.5
Nc1ccccc1Oc1ncc(C(F)(F)F)cc1Cl | -14.8 | -0.3 | 20.4 | -2.1 | 274.8* | -7.0
COc1ccc(CCC(C)N(C)Cc2ccccc2)cc1 (stereo not drawn) | 12.0 | 29.7* | 19.4 | -2.5 | 1.0 | -2.5
CCN(C(=O)COC(=O)CCc1ccccc1OC)c1c(N)n(Cc2ccccc2)c(=O)[nH]c1=O | -4.2 | . | 3.1 | . | 0.5 | .
CCOC(=O)Cc1ccc(NCc2ccc(Cl)cc2)cc1 | -1.9 | -18.1 | 14.2 | -2.1 | -7.1 | -3.7
COc1ccccc1N(CC(=O)N1CCN(c2ccccc2)CC1)S(=O)(=O)c1ccc(C)cc1 | 7.9 | 12.3 | 3.3 | -0.7 | 4.4 | -4.3
Cc1c(C(=O)N2CCCCC2)c(S(=O)(=O)NCCc2ccc(S(N)(=O)=O)cc2)c(C)n1C | 8.6 | 4.7 | 8.3 | -2.6 | 5.6 | -3.0
CCCNC(=O)C1CN(C(=O)c2nn(Cc3ccccc3)c(=O)c3ccccc23)c2ccccc2O1 (stereo not drawn) | . | . | 12.5 | . | -16.2 | .
CC[n+]1c(/C=C/c2ccc(N(C)C)cc2)ccc2ccccc21 | -14.6 | 92.2* | . | -9.9 | -18.7 | -7.6
COc1ccc(CNC(=O)COc2cc3c(c4oc(=O)cc(C)c24)CCC(C)(C)O3)cc1OC | -12.8 | -2.7 | 9.5 | -3.0 | 334.3* | -1.6
CC[n+]1ccc(/C=C/c2ccc(N(C)C)cc2)c2ccccc21 | . | 44.6* | . | -10.3 | . | -7.0
COc1ccc(-c2cc(C(F)(F)F)c3c(N)c(C(=O)NCCSC)sc3n2)cc1 | -1.9 | 10.7 | 23.6 | -0.7 | 7.8 | 3.0
CCC(C)N(C(=O)COC(=O)Cc1n[nH]c(=O)c2ccccc12)C1CCS(=O)(=O)C1 (stereo not drawn) | 2.6 | 26.4* | 15.9 | -2.7 | 208.1 | -2.8
C=CCn1c(C)cc(C(=O)COC(=O)c2ccc(N)c([N+](=O)[O-])c2)c1C | -10.9 | 17.2 | 10.1 | -2.6 | 771.2* | -2.7
CCCC(=O)N(c1ccc(C(=O)O)cc1)c1nc(-c2ccccc2)c(C)s1 | -13.5 | 0.6 | 4.3 | -0.7 | 7.9 | -1.6
Cc1ccc(C)c(OC(=O)c2cccc(S(=O)(=O)N3CCN(C)CC3)c2)c1 | 3.0 | 11.7 | 14.0 | -0.9 | 121.4 | -2.0
O=C(O)CC(c1ccccc1)N1C(=O)c2cccc([N+](=O)[O-])c2C1=O (stereo not drawn) | -6.2 | 10.6 | 9.3 | -1.3 | 11.7 | 0.0
O=C(COCC(=O)Nc1cccc(C(F)(F)F)c1)Nc1cccc(C(F)(F)F)c1 | 6.1 | 38.5* | 8.4 | -3.8 | -8.0 | -0.4
COc1ccc(OCc2cc(C(=O)NC3CCc4ccccc43)no2)c(Cl)c1 (stereo not drawn) | 9.6 | 11.4 | 20.9 | -0.9 | -6.5 | -0.4
CCc1ccc(NC(=O)c2ccc3nc(N)sc3c2)cc1 | 6.2 | 39.7* | 27.6 | -4.5 | -10.0 | -0.4
O=C(NCCC(=O)N1CCN(c2ccccn2)CC1)c1ccc(Cl)cc1 | . | . | 12.2 | . | 3.8 | .
CCOc1ccc(N/C(N)=N/c2nc(CSc3nnc(C)s3)cc(=O)[nH]2)cc1 | 6.7 | 38.6* | 6.8 | -4.3 | 3.3 | -3.4
COC(CNC(=O)c1cccc2c1C(=O)N(Cc1cccnc1)C2)OC | 7.1 | 40.6* | -1.9 | -1.8 | 7.2 | -2.7

Assay outcomes as filed in PubChem.
